ChEMBL document CHEMBL3352065, “Greensporones: resorcylic acid lactones from an aquatic Halenospora sp” (J Nat Prod, 2014)
Active and inactive are the calls of the source. No cut-off for these calls is given here.

How the values were obtained:
[1] = target: TAK1/TAB1 (Homo sapiens) (UniProt Q15750+O43318); test: Inhibition of Tak1-TAB1 (unknown origin) assessed as enzyme activity by Kinase-Glo Plus luminescence kinase assay; format: protein-complex assay
[2] = system: HT-29; test: Cytotoxicity against human HT-29 cells assessed as cell viability after 72 hrs; format: functional, cell-based; details: HT-29, 72 h
Procedure, shortened: (§1)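 ATCC lines grown in RPMI 1640 with 10% FBS, penicillin and streptomycin at 37 °C, 5% CO2. Log-phase cells were trypsinized, washed twice, seeded at 5000/well and incubated overnight. Compound was added from DMSO at 20, 4, 0.8, 0.16 and 0.032 μM (0.5% DMSO final) for 72 h at 37 °C. Viable cells were read by commercial absorbance assay. IC50 is growth inhibition to 50% of DMSO control.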

[3] = system: MDA-MB-435; test: Cytotoxicity against human MDA-MB-435 cells assessed as cell viability after 72 hrs; format: functional, cell-based; details: MDA-MB-435, 72 h; procedure, shortened: as §1
[4] = system: HT-29; test: Cytotoxicity against human HT-29 cells assessed as cell viability at 10 nM after 72 hrs; format: functional; details: HT-29, 72 h, read-out: Activity
Procedure, shortened: (§2)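 Vinblastine was the positive control, at 10 nM in HT-29 and 1 nM in MDA-MB-435 cells. Cells were seeded at 5000/well, incubated overnight, then exposed for 72 h at 37 °C in 5% CO2. Viability was read by absorbance assay of viable cells and expressed as % viable cells.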

[5] = system: MDA-MB-435; test: Cytotoxicity against human MDA-MB-435 cells assessed as cell viability at 1 nM after 72 hrs; format: functional; details: MDA-MB-435, 72 h, read-out: Activity; procedure, shortened: as §2

Row | SMILES | inhibition [1] | IC50 [2] [µM] | IC50 [3] [µM] | viability at 0.01 µM [4] [%] | viability at 0.001 µM [5] [%]
1 | COc1cc(O)cc2c1C(=O)O[C@@H](C)CC[C@H]1CC[C@H](CC(=O)C2)O1 | inactive | – | – | – | –
2 | COc1cc(O)c(Cl)c2c1C(=O)O[C@@H](C)CCC(=O)CC/C=C/C(=O)C2 | inactive | > 20 | 14.1 | – | –
3 | COc1cc(O)cc2c1C(=O)O[C@@H](C)CCCCC/C=C/C(=O)C2 | inactive | 7.5 | 2.9 | – | –
4 | COc1cc(O)c(Cl)c2c1C(=O)O[C@@H](C)CC[C@@H](O)CCCCC(=O)C2 | inactive | – | – | – | –
5 | COc1cc(O)cc2c1C(=O)O[C@@H](C)CC[C@H]1CC[C@@H](CC(=O)C2)O1 | inactive | – | – | – | –
6 | COc1cc(O)cc2c1C(=O)O[C@@H](C)CCC(=O)CC/C=C/C(=O)C2 | inactive | > 20 | 14.1 | – | –
7 | COc1cc(O)cc2c1C(=O)O[C@@H](C)CCCCCCCC(=O)C2 | inactive | – | – | – | –
8 | C[C@H]1CCCCC/C=C/C(=O)Cc2cc(O)cc(O)c2C(=O)O1 | inactive | 13.8 | 14.5 | – | –
9 | COc1cc(O)cc2c1C(=O)O[C@@H](C)CC[C@@H](O)CC/C=C/C(=O)C2 | inactive | 25.4 | 11.2 | – | –
10 | COc1cc(O)c(Cl)c2c1C(=O)O[C@@H](C)CCC(=O)CC/C=C\C(=O)C2 | inactive | – | – | – | –
11 | CC[C@]1(O)C[C@@H]2CN(CCc3c([nH]c4ccccc34)[C@@](C(=O)OC)(c3cc4c(cc3OC)N(C)[C@H]3[C@@](O)(C(=O)OC)[C@H](OC(C)=O)[C@]5(CC)C=CCN6CC[C@]43[C@@H]65)C2)C1 [VINBLASTINE] | – | – | – | 44 | 21
12 | COc1cc(O)c(Cl)c2c1C(=O)O[C@@H](C)CC[C@@H](O)CC/C=C\C(=O)C2 | inactive | – | – | – | –
13 | COc1cc(O)c(Cl)c2c1C(=O)O[C@@H](C)CCC(=O)CCCCC(=O)C2 | inactive | – | – | – | –
